Test results published in ChEMBL document CHEMBL4257546, “Discovery of new FXR agonists based on 6-ECDCA binding properties by virtual screening and molecular docking” (Medchemcomm, 2018).
Calls of active or inactive are those of the source.

Legend:
[1] = target: T1, Bile acid receptor (Homo sapiens) (UniProt Q96RI1); test: Transactivation of full-length FXR (unknown origin) expressed in HEK293 cells at 100 uM after 18 hrs by dual-glo luciferase reporter gene assay relative to CDCA; type: cell-based
T1 sequence (whole entry): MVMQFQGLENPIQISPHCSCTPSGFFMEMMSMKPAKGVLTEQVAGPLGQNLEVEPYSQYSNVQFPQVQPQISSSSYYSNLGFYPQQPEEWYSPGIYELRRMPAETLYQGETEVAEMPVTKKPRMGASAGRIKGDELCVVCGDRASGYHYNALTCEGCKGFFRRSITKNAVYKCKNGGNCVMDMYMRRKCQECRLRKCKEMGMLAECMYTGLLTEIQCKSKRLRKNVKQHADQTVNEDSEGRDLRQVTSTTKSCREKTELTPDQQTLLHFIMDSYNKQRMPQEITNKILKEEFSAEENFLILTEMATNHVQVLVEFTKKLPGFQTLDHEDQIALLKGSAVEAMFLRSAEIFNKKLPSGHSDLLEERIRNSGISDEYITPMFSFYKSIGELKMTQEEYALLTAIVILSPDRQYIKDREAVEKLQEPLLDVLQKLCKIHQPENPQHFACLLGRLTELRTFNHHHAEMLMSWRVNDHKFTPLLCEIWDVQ
Method in brief: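 HEK293 cells co-transfected by calcium phosphate with full-length FXR expression plasmid, FXRE-driven firefly luciferase reporter and Renilla normalization vector. Compound added at 100 μM 6 h after transfection; dual luciferase read 18 h later. Firefly normalized to Renilla, expressed as fold activation over untreated cells, then as percent of maximal fold induction by CDCA. At least two separate experiments, triplicate assays.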

HEK293 [2] = test: Effect on renilla luciferase expression in HEK293 cells at 100 uM after 18 hrs by dual-glo luciferase reporter gene assay; type: ADME, cell-based; conditions: human, hek293, 18 h
Method in brief: (§1)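 HEK293 in DMEM with 10% FBS, 37 °C, 5% CO2; calcium phosphate co-transfection in serum-free medium with TK-FXRE-luc reporter (50 ng), Renilla vector (20 ng) and full-length FXR plasmid (30 ng) per well. Compounds added 6 h post-transfection, cells harvested 18 h later; Renilla luminescence (Dual-Glo) monitored as the cell-status control over 0.1–250 μM.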

Bile acid receptor = target: T2, Bile acid receptor (Homo sapiens, UniProt Q96RI1); test: Transactivation of full-length FXR (unknown origin) expressed in HEK293 cells after 18 hrs by dual-glo luciferase reporter gene assay; type: cell-based
T2 sequence (Q96RI1 whole entry): T1 sequence (whole entry)

HEK293 [3] = test: Cytotoxicity against HEK293 cells assessed as effect on renilla luciferase expression at 0.1 to 250 uM after 18 hrs by dual-glo luciferase reporter gene expression; type: cell-based; conditions: human, hek293, 18 h; method in brief: as §1

Structure (SMILES) | Activity [1] | Activity (HEK293 [2]) | Efficacy [1] [%] | EC50 (Bile acid receptor) [µM] | Activity (HEK293 [3])
Cc1cc(CNC(=O)c2ccccc2SC2CCS(=O)(=O)C2)ccc1F (stereo unspecified) | inactive | Non-Toxic |  |  | 
CCOC(=O)CC(c1ccc(F)cc1)C1CCN(C(=O)c2ccc([N+](=O)[O-])o2)CC1 (stereo unspecified) | inactive | Non-Toxic |  |  | 
CNC(=O)C1CN(CC(=O)Nc2cc(C)c(Cl)cc2OC)c2ccccc2O1 (stereo unspecified) | inactive | Non-Toxic |  |  | 
COc1ccc(CN(C)C(=O)c2c[nH]c3ccccc23)cc1F | inactive | Non-Toxic |  |  | 
O=C(O)c1ccccc1-c1ccccc1C(=O)N1CCN(Cc2ccc3c(c2)OCO3)CC1 |  | Non-Toxic | 55.1 | 5.99 | Non-Toxic
O=C(CN(Cc1ccc2c(c1)OCO2)C1CCCC1)Nc1cccc2ccccc12 | inactive | Non-Toxic |  |  | 
O=C(COc1ccccc1Cl)NNC(=O)c1cccc(NS(=O)(=O)c2ccc3c(c2)OCCCO3)c1 | inactive | Non-Toxic |  |  | 
CCn1c(CNc2ccc(Cl)cc2)nnc1SCC(=O)NNC(=O)c1ccc(Cl)cc1 | inactive | Non-Toxic |  |  | 
CC(Sc1nnc(C2CCCC2)[nH]1)C(=O)Nc1sccc1C(N)=O (stereo unspecified) | inactive | Non-Toxic |  |  | 
O=C(Nc1ccccc1)Nc1ccccc1NS(=O)(=O)c1ccccc1 | inactive | Non-Toxic |  |  | 
COc1cc([N+](=O)[O-])ccc1NC(=O)CNc1ccccc1N1CCCC1=O |  | Non-Toxic | 120 | 4.33 | Non-Toxic
NC(=O)CSc1ccccc1NCC(=O)Nc1ccc(Cl)cc1Cl | inactive | Non-Toxic |  |  | 
NC(=O)CSc1ccccc1NC(=O)Nc1ccc(Cl)c(Cl)c1 | inactive | Non-Toxic |  |  | 
O=C(Nc1ccc(N2CCOCC2)cc1)c1ccccc1SC1CCS(=O)(=O)C1 (stereo unspecified) | inactive | Non-Toxic |  |  | 
COC(=O)/C=C/c1ccc(OCC(=O)NC2c3ccccc3-c3ccccc32)c(OC)c1 | inactive | Non-Toxic |  |  | 
COc1ccc(Nc2ccc(NC(=O)c3ccccc3NS(=O)(=O)c3cc(C)ccc3C)cc2)cc1 | inactive | Non-Toxic |  |  | 
Cc1cc(/N=N/Cc2ccccc2)nc(NS(=O)(=O)c2ccccc2Cl)n1 | inactive | Non-Toxic |  |  | 
Cc1ccc([N+](=O)[O-])cc1NCC(=O)Nc1cc(C(F)(F)F)ccc1-n1cncn1 | inactive | Non-Toxic |  |  | 
Cc1nn(-c2ccccc2)c(N)c1C(O)(CC(=O)C(F)(F)F)C(F)(F)F (stereo unspecified) | inactive | Non-Toxic |  |  | 
Nc1nc(CSc2nnnn2Cc2ccccc2)nc(Nc2ccccc2)n1 | inactive | Non-Toxic |  |  | 
CC(NS(=O)(=O)c1ccccc1F)C(=O)Cc1nc2ccccc2[nH]1 (stereo unspecified) | inactive | Non-Toxic |  |  | 
CC1(CSc2cccc(C(=O)NCc3cccs3)c2)NC(=O)NC1=O (stereo unspecified) | inactive | Non-Toxic |  |  | 
CS(=O)(=O)N1CCC(NC(=O)CC(NC(N)=O)c2ccccc2F)CC1 (stereo unspecified) | inactive | Non-Toxic |  |  | 
O=C(CN1CC(C(=O)N2CCCCC2)Oc2ccccc21)NC(=O)NCc1ccco1 (stereo unspecified) | inactive | Non-Toxic |  |  | 
CN(Cc1ccc(N2CCCCC2)cc1)C(=O)c1n[nH]c(=O)c2ccccc12 |  | Non-Toxic | 60.3 | 14.4 | Non-Toxic
